Source: ChEMBL document CHEMBL4715736, “Identification of anticancer agents based on the thieno[2,3-b]pyridine and 1H-pyrazole molecular scaffolds” (2016)

What follows are compounds tested on M14 (assay: Growth inhibition of human M14 cells assessed as cell growth at 10 uM incubated for 48 hrs by sulforhodamine B assay relative to control). Details: read-out: Activity.
Format: functional
Method in brief: (§1)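 Submitted to the NCI Developmental Therapeutics Program for the NCI60 human tumour cell line panel. First screen at a single 10 µM concentration. Read-out is growth relative to untreated control cells set at 100%.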
`Cc1cccc(NC(=O)c2sc3nc4c(cc3c2N)CN(Cc2ccccc2)CC4)c1` gave a growth at 10 µM of 106%.

Each compound was assayed on NCI-H460 (assay: Growth inhibition of human NCI-H460 cells assessed as cell growth at 10 uM incubated for 48 hrs by sulforhodamine B assay relative to control). Details: read-out: Activity.
Format: functional
Method in brief: as §1
For `Cc1cccc(NC(=O)c2sc3nc4c(cc3c2N)CN(Cc2ccccc2)CC4)c1`, the growth at 10 µM was 98.6%.

The compounds below were run on SN12C (assay: Growth inhibition of human SN12C cells assessed as cell growth at 10 uM incubated for 48 hrs by sulforhodamine B assay relative to control). Details: read-out: Activity.
Format: functional
Method in brief: (§2)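 Run by the NCI Developmental Therapeutics Program as part of its 60-line human tumour panel. Each compound tested at a single 10 µM dose. Growth expressed as % relative to untreated control cells (100%).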
In the case of `Cc1cccc(NC(=O)c2sc3nc4c(cc3c2N)CN(Cc2ccccc2)CC4)c1`, the growth at 10 µM is reported as 107%.

Each compound was assayed on HL-60(TB) (assay: Growth inhibition of human HL-60(TB) cells assessed as cell growth at 10 uM incubated for 48 hrs by sulforhodamine B assay relative to control). Details: read-out: Activity.
Format: functional
Method in brief: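 Screened by the NCI Developmental Therapeutics Program on its panel of 60 human tumour cell lines. Compounds were first tested at a single 10 µM dose, and compounds active there went to dose-response curves. Growth is expressed relative to untreated control (100%). GI50 (50% of maximal proliferation inhibition) and TGI (total growth inhibition) were derived from the dose-response data.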
For `Cc1cccc(NC(=O)c2sc3nc4c(cc3c2N)CN(Cc2ccccc2)CC4)c1`, the growth at 10 µM was 108%.

These compounds were tested on KM12 (assay: Growth inhibition of human KM12 cells assessed as cell growth at 10 uM incubated for 48 hrs by sulforhodamine B assay relative to control). Details: read-out: Activity.
Format: functional
Method in brief: as §1
Work on `Cc1cccc(NC(=O)c2sc3nc4c(cc3c2N)CN(Cc2ccccc2)CC4)c1` yielded a growth at 10 µM of 96.4%.

The compounds below were run on MDA-MB-435 (assay: Growth inhibition of human MDA-MB-435 cells assessed as cell growth at 10 uM incubated for 48 hrs by sulforhodamine B assay relative to control). Details: read-out: Activity.
Format: functional
Method in brief: as §1
With `Cc1cccc(NC(=O)c2sc3nc4c(cc3c2N)CN(Cc2ccccc2)CC4)c1` the growth at 10 µM was 94.5%.

What follows are compounds tested on CCRF-CEM (assay: Growth inhibition of human CCRF-CEM cells assessed as cell growth at 10 uM incubated for 48 hrs by sulforhodamine B assay relative to control). Details: read-out: Activity.
Format: functional
Method in brief: (§3)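 NCI Developmental Therapeutics Program NCI60 panel. Compounds that were active in the 10 µM one-dose screen went on to dose–response testing. Growth at each concentration is expressed relative to untreated control (100%). GI50 (concentration giving 50% of maximal inhibition of proliferation) and TGI (concentration giving total growth inhibition) were derived from the curves.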
Compound `Cc1cccc(NC(=O)c2sc3nc4c(cc3c2N)CN(Cc2ccccc2)CC4)c1` has a growth at 10 µM of 98.9%.

The compounds below were run on SNB-75 (assay: Growth inhibition of human SNB-75 cells assessed as cell growth at 10 uM incubated for 48 hrs by sulforhodamine B assay relative to control). Details: read-out: Activity.
Format: functional
Method in brief: as §2
`Cc1cccc(NC(=O)c2sc3nc4c(cc3c2N)CN(Cc2ccccc2)CC4)c1` gave a growth at 10 µM of 101%.

These compounds were tested on RXF 393 (assay: Growth inhibition of human RXF 393 cells assessed as cell growth at 10 uM incubated for 48 hrs by sulforhodamine B assay relative to control). Details: read-out: Activity.
Format: functional
Method in brief: as §2
Compound `Cc1cccc(NC(=O)c2sc3nc4c(cc3c2N)CN(Cc2ccccc2)CC4)c1` has a growth at 10 µM of 103%.

Each compound was assayed on IGROV-1 (assay: Growth inhibition of human IGROV-1 cells assessed as cell growth at 10 uM incubated for 48 hrs by sulforhodamine B assay relative to control). Details: read-out: Activity.
Format: functional
Method in brief: as §1
With `Cc1cccc(NC(=O)c2sc3nc4c(cc3c2N)CN(Cc2ccccc2)CC4)c1` the growth at 10 µM was 102%.

The compounds below were run on SF-539 (assay: Growth inhibition of human SF-539 cells assessed as cell growth at 10 uM incubated for 48 hrs by sulforhodamine B assay relative to control). Details: read-out: Activity.
Format: functional
Method in brief: as §2
With `Cc1cccc(NC(=O)c2sc3nc4c(cc3c2N)CN(Cc2ccccc2)CC4)c1` the growth at 10 µM was 79.9%.

These compounds were tested on SK-MEL-5 (assay: Growth inhibition of human SK-MEL-5 cells assessed as cell growth at 10 uM incubated for 48 hrs by sulforhodamine B assay relative to control). Details: read-out: Activity.
Format: functional
Method in brief: as §2
`Cc1cccc(NC(=O)c2sc3nc4c(cc3c2N)CN(Cc2ccccc2)CC4)c1` gave a growth at 10 µM of 103%.

What follows are compounds tested on MDA-MB-468 (assay: Growth inhibition of human MDA-MB-468 cells assessed as cell growth at 10 uM incubated for 48 hrs by sulforhodamine B assay relative to control). Details: read-out: Activity.
Format: functional
Method in brief: as §1
For `Cc1cccc(NC(=O)c2sc3nc4c(cc3c2N)CN(Cc2ccccc2)CC4)c1`, the growth at 10 µM was 94.8%.

Each compound was assayed on SF-295 (assay: Growth inhibition of human SF-295 cells assessed as cell growth at 10 uM incubated for 48 hrs by sulforhodamine B assay relative to control). Details: read-out: Activity.
Format: functional
Method in brief: as §2
In the case of `Cc1cccc(NC(=O)c2sc3nc4c(cc3c2N)CN(Cc2ccccc2)CC4)c1`, the growth at 10 µM is reported as 110%.

These compounds were tested on A549 (assay: Growth inhibition of human A549/ATCC cells assessed as cell growth at 10 uM incubated for 48 hrs by sulforhodamine B assay relative to control). Details: read-out: Activity.
Format: functional
Method in brief: as §3
`Cc1cccc(NC(=O)c2sc3nc4c(cc3c2N)CN(Cc2ccccc2)CC4)c1` was tested, and the growth at 10 µM was 84.2%.

What follows are compounds tested on NCI-H226 (assay: Growth inhibition of human NCI-H226 cells assessed as cell growth at 10 uM incubated for 48 hrs by sulforhodamine B assay relative to control). Details: read-out: Activity.
Format: functional
Method in brief: as §1
With `Cc1cccc(NC(=O)c2sc3nc4c(cc3c2N)CN(Cc2ccccc2)CC4)c1` the growth at 10 µM was 100%.

These compounds were tested on NCI/ADR-RES (assay: Growth inhibition of human NCI/ADR-RES cells assessed as cell growth at 10 uM incubated for 48 hrs by sulforhodamine B assay relative to control). Details: read-out: Activity.
Format: functional
Method in brief: as §1
`Cc1cccc(NC(=O)c2sc3nc4c(cc3c2N)CN(Cc2ccccc2)CC4)c1` gave a growth at 10 µM of 101%.

Each compound was assayed on NCI-H322M (assay: Growth inhibition of human NCI-H322M cells assessed as cell growth at 10 uM incubated for 48 hrs by sulforhodamine B assay relative to control). Details: read-out: Activity.
Format: functional
Method in brief: as §1
For `Cc1cccc(NC(=O)c2sc3nc4c(cc3c2N)CN(Cc2ccccc2)CC4)c1`, the growth at 10 µM was 103%.

The compounds below were run on SK-MEL-28 (assay: Growth inhibition of human SK-MEL-28 cells assessed as cell growth at 10 uM incubated for 48 hrs by sulforhodamine B assay relative to control). Details: read-out: Activity.
Format: functional
Method in brief: as §2
In the case of `Cc1cccc(NC(=O)c2sc3nc4c(cc3c2N)CN(Cc2ccccc2)CC4)c1`, the growth at 10 µM is reported as 103%.

These compounds were tested on OVCAR-5 (assay: Growth inhibition of human OVCAR-5 cells assessed as cell growth at 10 uM incubated for 48 hrs by sulforhodamine B assay relative to control). Details: read-out: Activity.
Format: functional
Method in brief: as §2
Compound `Cc1cccc(NC(=O)c2sc3nc4c(cc3c2N)CN(Cc2ccccc2)CC4)c1` has a growth at 10 µM of 104%.

These compounds were tested on Hs-578T (assay: Growth inhibition of human Hs-578T cells assessed as cell growth at 10 uM incubated for 48 hrs by sulforhodamine B assay relative to control). Details: read-out: Activity.
Format: functional
Method in brief: as §1
Work on `Cc1cccc(NC(=O)c2sc3nc4c(cc3c2N)CN(Cc2ccccc2)CC4)c1` yielded a growth at 10 µM of 94.6%.

Each compound was assayed on HOP-92 (assay: Growth inhibition of human HOP-92 cells assessed as cell growth at 10 uM incubated for 48 hrs by sulforhodamine B assay relative to control). Details: read-out: Activity.
Format: functional
Method in brief: as §1
Compound `Cc1cccc(NC(=O)c2sc3nc4c(cc3c2N)CN(Cc2ccccc2)CC4)c1` has a growth at 10 µM of 100%.

These compounds were tested on MOLT-4 (assay: Growth inhibition of human MOLT-4 cells assessed as cell growth at 10 uM incubated for 48 hrs by sulforhodamine B assay relative to control). Details: read-out: Activity.
Format: functional
Method in brief: as §1
With `Cc1cccc(NC(=O)c2sc3nc4c(cc3c2N)CN(Cc2ccccc2)CC4)c1` the growth at 10 µM was 103%.

What follows are compounds tested on U-251 (assay: Growth inhibition of human U-251 cells assessed as cell growth at 10 uM incubated for 48 hrs by sulforhodamine B assay relative to control). Details: read-out: Activity.
Format: functional
Method in brief: as §2
Compound `Cc1cccc(NC(=O)c2sc3nc4c(cc3c2N)CN(Cc2ccccc2)CC4)c1` has a growth at 10 µM of 85.4%.

These compounds were tested on HCT-15 (assay: Growth inhibition of human HCT-15 cells assessed as cell growth at 10 uM incubated for 48 hrs by sulforhodamine B assay relative to control). Details: read-out: Activity.
Format: functional
Method in brief: as §1
In the case of `Cc1cccc(NC(=O)c2sc3nc4c(cc3c2N)CN(Cc2ccccc2)CC4)c1`, the growth at 10 µM is reported as 97.5%.

These compounds were tested on UACC-62 (assay: Growth inhibition of human UACC-62 cells assessed as cell growth at 10 uM incubated for 48 hrs by sulforhodamine B assay relative to control). Details: read-out: Activity.
Format: functional
Method in brief: as §2
`Cc1cccc(NC(=O)c2sc3nc4c(cc3c2N)CN(Cc2ccccc2)CC4)c1` was tested, and the growth at 10 µM was 110%.

What follows are compounds tested on A498 (assay: Growth inhibition of human A498 cells assessed as cell growth at 10 uM incubated for 48 hrs by sulforhodamine B assay relative to control). Details: read-out: Activity.
Format: functional
Method in brief: as §3
`Cc1cccc(NC(=O)c2sc3nc4c(cc3c2N)CN(Cc2ccccc2)CC4)c1` showed a growth at 10 µM of 85.1%.

Each compound was assayed on OVCAR-3 (assay: Growth inhibition of human OVCAR-3 cells assessed as cell growth at 10 uM incubated for 48 hrs by sulforhodamine B assay relative to control). Details: read-out: Activity.
Format: functional
Method in brief: as §2
In the case of `Cc1cccc(NC(=O)c2sc3nc4c(cc3c2N)CN(Cc2ccccc2)CC4)c1`, the growth at 10 µM is reported as 116%.

The compounds below were run on HOP-62 (assay: Growth inhibition of human HOP-62 cells assessed as cell growth at 10 uM incubated for 48 hrs by sulforhodamine B assay relative to control). Details: read-out: Activity.
Format: functional
Method in brief: as §1
`Cc1cccc(NC(=O)c2sc3nc4c(cc3c2N)CN(Cc2ccccc2)CC4)c1` was tested, and the growth at 10 µM was 110%.

The compounds below were run on HCT-116 (assay: Growth inhibition of human HCT-116 cells assessed as cell growth at 10 uM incubated for 48 hrs by sulforhodamine B assay relative to control). Details: read-out: Activity.
Format: functional
Method in brief: as §1
With `Cc1cccc(NC(=O)c2sc3nc4c(cc3c2N)CN(Cc2ccccc2)CC4)c1` the growth at 10 µM was 92.6%.

These compounds were tested on PC-3 (assay: Growth inhibition of human PC-3 cells assessed as cell growth at 10 uM incubated for 48 hrs by sulforhodamine B assay relative to control). Details: read-out: Activity.
Format: functional
Method in brief: as §2
Work on `Cc1cccc(NC(=O)c2sc3nc4c(cc3c2N)CN(Cc2ccccc2)CC4)c1` yielded a growth at 10 µM of 98%.

What follows are compounds tested on UACC-257 (assay: Growth inhibition of human UACC-257 cells assessed as cell growth at 10 uM incubated for 48 hrs by sulforhodamine B assay relative to control). Details: read-out: Activity.
Format: functional
Method in brief: as §2
`Cc1cccc(NC(=O)c2sc3nc4c(cc3c2N)CN(Cc2ccccc2)CC4)c1` showed a growth at 10 µM of 89.8%.

The compounds below were run on UO-31 (assay: Growth inhibition of human UO-31 cells assessed as cell growth at 10 uM incubated for 48 hrs by sulforhodamine B assay relative to control). Details: read-out: Activity.
Format: functional
Method in brief: as §2
`Cc1cccc(NC(=O)c2sc3nc4c(cc3c2N)CN(Cc2ccccc2)CC4)c1` showed a growth at 10 µM of 98.4%.
